The IC50 is the concentration needed to halve the response being measured.

Structures are written as SMILES. The source made the active and inactive calls. No cut-off for these calls is given here.

Test [1] has as its system HCT-116. Put plainly: Induction of apoptosis in human HCT116 cells assessed as caspase3 activation using Ac-DEVD-AMC as substrate preincubated for 24 hrs followed by substrate addition measured after 3 hrs by fluorescence assay. The format is functional, cell-based.
In test [2] the test system is MCF7. Kind of test: Cell cycle arrest in BrdU pulse-labelled human MCF7 cells assessed as decrease in cells at S phase at 8 to 250 nM after 24 hrs by propidium iodide staining based flow cytometry. The format is functional.
The test system of test [3] is HCT-116. Put plainly: Induction of apoptosis in human HCT116 cells assessed as increase in p53 expression at 250 to 500 nM incubated for 24 hrs by immunoblotting analysis. It is filed as functional, cell-based. The method in brief:
(§1)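 HCT-116 cells were treated with different doses for 24 h and harvested into Laemmli buffer. Proteins were separated by SDS-PAGE and blotted to nitrocellulose. Membranes were probed overnight with primary antibodies (anti-PARP F-2, anti-Mcl-1 S-19, anti-p53 DO-1), then with peroxidase secondaries. Bands were detected by ECL with a CCD camera, with tubulin as loading control.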
On the technique in general: A western blot detects proteins with antibodies after separation by electrophoresis.

The target of test [4] is Ephrin type-A receptor 2 (Homo sapiens) (UniProt P29317). Kind of test: Inhibition of recombinant EPHA2 (unknown origin) assessed as residual activity at 1 uM relative to control.
Ephrin type-A receptor 2 (Homo sapiens), sequence (P29317 whole entry): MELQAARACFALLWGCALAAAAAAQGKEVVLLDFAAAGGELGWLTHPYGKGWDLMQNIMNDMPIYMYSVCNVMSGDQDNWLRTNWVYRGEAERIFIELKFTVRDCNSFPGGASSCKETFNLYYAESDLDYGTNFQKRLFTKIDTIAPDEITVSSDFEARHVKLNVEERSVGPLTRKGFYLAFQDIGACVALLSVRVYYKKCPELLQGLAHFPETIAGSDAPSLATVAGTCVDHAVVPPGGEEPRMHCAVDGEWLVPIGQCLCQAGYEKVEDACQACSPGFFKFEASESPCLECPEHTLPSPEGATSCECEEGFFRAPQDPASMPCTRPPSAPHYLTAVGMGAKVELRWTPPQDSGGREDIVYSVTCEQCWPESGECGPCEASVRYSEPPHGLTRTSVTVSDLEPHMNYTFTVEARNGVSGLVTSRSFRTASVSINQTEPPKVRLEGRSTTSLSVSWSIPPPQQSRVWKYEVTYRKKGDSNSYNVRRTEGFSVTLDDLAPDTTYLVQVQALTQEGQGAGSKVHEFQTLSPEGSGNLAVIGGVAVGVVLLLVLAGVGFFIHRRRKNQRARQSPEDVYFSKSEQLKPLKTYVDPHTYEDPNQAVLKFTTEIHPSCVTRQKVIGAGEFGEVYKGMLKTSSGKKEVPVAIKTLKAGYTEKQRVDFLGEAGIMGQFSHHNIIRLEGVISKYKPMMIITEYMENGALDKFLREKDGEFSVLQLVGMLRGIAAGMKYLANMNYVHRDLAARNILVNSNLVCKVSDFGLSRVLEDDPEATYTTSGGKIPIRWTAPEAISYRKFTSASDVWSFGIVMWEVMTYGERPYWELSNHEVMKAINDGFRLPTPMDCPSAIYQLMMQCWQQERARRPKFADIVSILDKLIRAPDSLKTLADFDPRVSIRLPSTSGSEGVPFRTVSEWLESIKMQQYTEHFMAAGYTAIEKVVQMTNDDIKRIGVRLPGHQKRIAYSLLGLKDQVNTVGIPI
A short description of test [5]: Cell cycle arrest in BrdU pulse-labelled human HCT116 cells assessed as accumulation at subG1 phase at 125 to 500 nM after 24 hrs by propidium iodide staining based flow cytometry. It is filed as functional. The conditions noted are these: HCT-116.
Test [6] concerns the target Dual specificity mitogen-activated protein kinase kinase 1 (Homo sapiens) (UniProt Q02750). Put plainly: Inhibition of recombinant MKK1 (unknown origin) assessed as residual activity at 1 uM relative to control.
The subject of test [7] is HCT-116. Put plainly: Induction of apoptosis in human HCT116 cells assessed as PARP1 cleavage incubated for 24 hrs by immunoblotting analysis. It is filed as functional, cell-based. The method in brief:
as §1

In test [8] the target is MAP/microtubule affinity-regulating kinase 3 (Homo sapiens) (UniProt P27448). Kind of test: Inhibition of recombinant MARK3 (unknown origin) assessed as residual activity at 1 uM relative to control.
MAP/microtubule affinity-regulating kinase 3 (Homo sapiens), sequence (P27448 whole entry, looked up): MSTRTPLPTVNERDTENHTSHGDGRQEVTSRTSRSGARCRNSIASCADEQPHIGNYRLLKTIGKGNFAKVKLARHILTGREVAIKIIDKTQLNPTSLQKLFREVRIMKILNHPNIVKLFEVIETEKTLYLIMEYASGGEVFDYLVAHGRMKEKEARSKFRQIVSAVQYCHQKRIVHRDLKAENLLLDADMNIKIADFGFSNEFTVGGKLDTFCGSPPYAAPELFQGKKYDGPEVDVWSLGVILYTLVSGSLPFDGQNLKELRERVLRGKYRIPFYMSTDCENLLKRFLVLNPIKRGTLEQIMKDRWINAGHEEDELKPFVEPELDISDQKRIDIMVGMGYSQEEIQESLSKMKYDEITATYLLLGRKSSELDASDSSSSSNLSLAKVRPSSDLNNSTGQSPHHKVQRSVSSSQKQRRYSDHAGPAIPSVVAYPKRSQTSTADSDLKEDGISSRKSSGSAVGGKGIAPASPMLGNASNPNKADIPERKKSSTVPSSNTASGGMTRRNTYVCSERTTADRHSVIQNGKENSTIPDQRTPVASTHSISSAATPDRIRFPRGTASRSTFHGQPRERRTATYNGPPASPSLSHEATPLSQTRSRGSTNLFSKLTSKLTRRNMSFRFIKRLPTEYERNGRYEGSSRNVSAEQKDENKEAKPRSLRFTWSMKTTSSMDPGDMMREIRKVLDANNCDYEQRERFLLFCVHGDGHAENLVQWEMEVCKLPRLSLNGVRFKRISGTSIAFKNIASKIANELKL
Test [9] addresses Mitogen-activated protein kinase kinase kinase 7 (Homo sapiens) (UniProt O43318). Put plainly: Inhibition of recombinant TAK1 (unknown origin) assessed as residual activity at 1 uM relative to control.
In test [10] the target is Serine/threonine-protein kinase pim-1 (Homo sapiens) (UniProt P11309). Put plainly: Inhibition of recombinant PIM1 (unknown origin) assessed as residual activity at 1 uM relative to control.
Serine/threonine-protein kinase pim-1 (Homo sapiens), sequence (P11309 whole entry, looked up): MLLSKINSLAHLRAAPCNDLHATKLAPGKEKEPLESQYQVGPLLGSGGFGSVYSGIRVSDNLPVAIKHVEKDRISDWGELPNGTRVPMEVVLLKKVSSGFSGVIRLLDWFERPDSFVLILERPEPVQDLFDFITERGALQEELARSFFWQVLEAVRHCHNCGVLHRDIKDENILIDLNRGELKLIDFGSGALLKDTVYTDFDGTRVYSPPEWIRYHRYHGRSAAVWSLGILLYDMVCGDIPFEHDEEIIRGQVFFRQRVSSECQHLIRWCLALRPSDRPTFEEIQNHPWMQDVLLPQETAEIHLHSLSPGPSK
Test [11] addresses AMP-activated protein kinase, AMPK (Homo sapiens) (UniProt P54646+O43741+P54619+Q9UGJ0+Q9Y478+Q13131+Q9UGI9). Put plainly: Inhibition of recombinant human AMPK assessed as residual activity at 1 uM relative to control. The format is protein-complex assay.
Test [12] deals with Mitogen-activated protein kinase 14 (Homo sapiens) (UniProt Q16539). Kind of test: Inhibition of recombinant p38alpha MAP kinase (unknown origin) assessed as residual activity at 1 uM relative to control.
Mitogen-activated protein kinase 14 (Homo sapiens), sequence (Q16539 whole entry): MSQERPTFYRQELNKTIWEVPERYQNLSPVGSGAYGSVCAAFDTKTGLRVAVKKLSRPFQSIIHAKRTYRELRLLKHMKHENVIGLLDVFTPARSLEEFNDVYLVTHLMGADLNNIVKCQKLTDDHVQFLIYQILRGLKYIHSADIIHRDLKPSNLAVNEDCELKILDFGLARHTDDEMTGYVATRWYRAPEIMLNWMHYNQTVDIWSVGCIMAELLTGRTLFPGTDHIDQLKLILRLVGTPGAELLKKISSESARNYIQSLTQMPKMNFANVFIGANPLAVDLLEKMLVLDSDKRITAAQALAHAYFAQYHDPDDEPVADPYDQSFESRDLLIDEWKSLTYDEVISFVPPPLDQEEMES
In test [13] the test system is MCF7. Kind of test: Cytotoxicity against human MCF7 cells assessed as reduction in cell viability after 72 hrs by calcein AM staining based fluorescence assay. It is filed as functional. The method in brief: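 Cells were grown in DMEM with 10% FBS, penicillin and streptomycin at 37 °C in 5% CO2. Three doses were tested in triplicate for 72 h.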

Mitogen-activated protein kinase kinase kinase 7 (Homo sapiens), sequence (O43318 whole entry): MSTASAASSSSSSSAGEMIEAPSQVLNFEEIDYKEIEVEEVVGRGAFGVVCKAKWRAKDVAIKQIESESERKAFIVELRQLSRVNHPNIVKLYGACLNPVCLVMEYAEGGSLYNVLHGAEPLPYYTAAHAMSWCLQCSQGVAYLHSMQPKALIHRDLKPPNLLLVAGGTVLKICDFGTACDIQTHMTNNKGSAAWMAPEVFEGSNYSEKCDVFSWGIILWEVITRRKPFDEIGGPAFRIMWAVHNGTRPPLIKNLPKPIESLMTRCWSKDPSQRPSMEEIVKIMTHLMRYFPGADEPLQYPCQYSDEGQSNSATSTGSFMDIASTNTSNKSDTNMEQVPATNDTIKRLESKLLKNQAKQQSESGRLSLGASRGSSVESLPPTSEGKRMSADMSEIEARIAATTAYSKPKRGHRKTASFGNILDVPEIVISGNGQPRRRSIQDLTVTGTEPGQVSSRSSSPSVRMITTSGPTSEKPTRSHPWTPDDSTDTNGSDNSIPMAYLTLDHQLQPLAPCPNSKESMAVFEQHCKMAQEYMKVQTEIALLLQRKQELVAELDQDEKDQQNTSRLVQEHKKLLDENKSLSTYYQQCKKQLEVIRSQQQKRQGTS
Dual specificity mitogen-activated protein kinase kinase 1 (Homo sapiens), sequence (Q02750 whole entry): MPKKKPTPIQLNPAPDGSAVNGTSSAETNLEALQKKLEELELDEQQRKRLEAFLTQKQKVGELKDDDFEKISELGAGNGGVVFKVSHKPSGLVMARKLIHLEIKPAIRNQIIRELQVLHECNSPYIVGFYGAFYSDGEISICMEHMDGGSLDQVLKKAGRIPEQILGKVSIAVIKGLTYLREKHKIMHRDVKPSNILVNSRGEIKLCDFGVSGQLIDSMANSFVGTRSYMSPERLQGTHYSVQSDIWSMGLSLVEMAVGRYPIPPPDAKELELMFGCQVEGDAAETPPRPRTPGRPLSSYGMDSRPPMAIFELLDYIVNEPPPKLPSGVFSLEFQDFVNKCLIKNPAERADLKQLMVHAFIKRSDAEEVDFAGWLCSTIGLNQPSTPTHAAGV

Consider `CC(O)CNc1nc(NCc2ccc(-c3ccccn3)cc2)c2[nH]nc(C(C)C)c2n1` (centres undefined), for which the Activity result in test [1] is “Dose-dependent effect”; in test [4] it was 92%; in test [6], 87%; in test [7], “Dose-dependent effect”; in [8], > 100%; in test [9], > 100%. Also, the Activity is > 100% in test [10], 68% in test [11], > 100% in [12] and “Dose-dependent effect” in test [13]. For the same molecule, the outcome in test [2], in [3] and in test [5] was Active. Further, in [13] (MCF7, 72 h), the IC50 is 27 nM.
